Source: PubChem BioAssay (several laboratories)
Most compounds without a hit are left out; they make up all but 2.2% or so of the library.
Spn MK inh: inhibitors of Streptococcus pneumoniae mevalonate kinase. purified MK, PK/LDH-coupled NADH absorbance 340 nm. inhibition, % at 10 µM. 0.48% of 65,000 active;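 active = ranked among the strongest by inhibition in the single 10 µM screen, a fixed top-ranked set picked for dose follow-up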
S1P1 ag pot: activates or potentiates agonism at human S1P1 receptor; activation, % at 9.5 µM; S1P1 CRE-bla cells, forskolin, beta-lactamase FRET, potentiator mode; S1P1 agonist co-added at EC20, 2 nM; 100% = saturating reference agonist, 0% = basal; 0.57% of 56,000 active; P21453;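 active = activation above a cutoff set at the mean activation of all tested compounds plus 3 SD, cut at about 54% in these data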;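 also: forskolin at 4 µM as EC80 and the EC20 agonist is SEW2871; 100% = SEW2871 at its EC100 plus forskolin at EC80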
Target sequence (P21453 whole entry, looked up): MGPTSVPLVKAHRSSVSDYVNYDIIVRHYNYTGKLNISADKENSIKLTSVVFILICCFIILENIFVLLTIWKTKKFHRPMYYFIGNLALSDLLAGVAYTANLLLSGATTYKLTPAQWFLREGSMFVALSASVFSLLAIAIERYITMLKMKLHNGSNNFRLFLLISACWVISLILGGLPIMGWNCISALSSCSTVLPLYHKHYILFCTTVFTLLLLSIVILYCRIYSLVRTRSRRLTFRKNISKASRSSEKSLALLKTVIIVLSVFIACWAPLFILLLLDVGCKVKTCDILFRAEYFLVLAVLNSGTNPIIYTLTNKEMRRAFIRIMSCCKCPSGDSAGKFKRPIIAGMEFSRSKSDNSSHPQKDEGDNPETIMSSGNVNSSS
PMK inhibit: S. pneumoniae PMK inhibition. purified PMK, PK/LDH-coupled NADH absorbance 340 nm. inhibition, % at 10 µM. 0.49% of 65,000 active. AID 539;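 active = top-ranked compounds by inhibition in the single 10 µM screen, taking a fixed number of the strongest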;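 also: 0% = full reaction with DMSO carrier and 100% = background rate without enzyme reaction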
Hsp90 inh: displaces geldanamycin probe from tumor Hsp90 | P07900 | NCI-N417 lysate Hsp90, Cy3B-geldanamycin FP displacement | inhibition, % at 30 µM | 0.35% of 64,000 active | AID 429;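 active = inhibition above 50%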;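 also: 0% = tracer plus lysate wells and 100% = tracer alone without lysate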
DPM-DC inhibit: inhibitors of Streptococcus pneumoniae diphosphomevalonate decarboxylase | purified DPM-DC, PK/LDH coupled NADH fluorescence | calls only at 10 µM | 0.49% of 65,000 active | AID 556;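 active = the 320 compounds with the highest percent inhibition in the single-dose primary screen, excluding strongly autofluorescent ones, cut at about 32% in these data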;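 also: kinetic rate of NADH fluorescence loss reporting ADP formed by the decarboxylase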
S1P3 ag: activates the human S1P3 receptor; S1P3 NFAT-BLA reporter cells, agonism, FRET ratio; relative to 1 µM S1P, basal subtracted; activation, % at 4.5 µM; 0.1% of 60,000 active; AID 373;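 active = activation above the screen-wide mean plus 3 SD, cut at about 4.5% in these data, passing the limit was not always enough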
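material = human S1P3 NFAT-BLA reporter CHO cells | schedule = 4 h compound at 37 °C, 2 h substrate at RT | measured by = fluorescent BLA substrate, ex 405 nm, em 460/535 nm ratio | controls = 1 µM S1P reference | replication = primary once, confirmation triplicate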
Numbers without * were called inactive; i = inactive; nt = no result given; + = active, no number; [ ] = dose if it differs, or a comment.

SMILES	Spn MK inh	S1P1 ag pot	PMK inhibit	Hsp90 inh	DPM-DC inhibit	S1P3 ag
C/C(Cl)=C\Cn1c(N2CCCC2)nc2c1c(=O)[nH]c(=O)n2C	10	-19	14	-8	i	0
O=C(Cc1ccc(Cl)c(Cl)c1)OCCN1CCCC1	nt	nt	nt	-1	nt	nt
Cc1occc1C(=O)N1CCN(c2ccc(Cl)c(Cl)c2)CC1	0	69*	0	1	i	-1
Nc1nc(Cl)nc2c1ncn2[C@@H]1O[C@H](COP(=O)(O)OP(=O)(O)OP(=O)(O)O)[C@H](O)C1O (stereo partly drawn)	nt	nt	nt	0	nt	nt
Cc1ccc(-c2nnc(N3CCCCC3)c3ccccc23)cc1S(=O)(=O)N1CCN(C)CC1	6	-2	9	-2	i	-1
Cc1ccc(CNC(=O)C2CCN(S(=O)(=O)c3c(C)noc3C)CC2)cc1	+	nt	19	-3	i	nt
O=C(Nc1nc(-c2nc3ccccc3s2)cs1)c1ccc(S(=O)(=O)N2CCOCC2)cc1	2	109*	8	1	i	-1
C/C(N)=C(/C#N)C(=O)CSc1nnc(Nc2cccc(C)c2C)s1	5	5	9	-5	i	-1
Cc1ccnc(N2CCC(C(=O)Nc3ccc(Oc4ccccc4)cc3)CC2)n1	0	-1	29*	-1	i	0
CCOc1ccc(N(CC(=O)Nc2ccc(F)c(F)c2)S(=O)(=O)c2c(C)noc2C)cc1	7	42	12	2	+	-2
COc1cc(C(c2nnnn2C(C)(C)C)N2CCN(c3nc4ccccc4s3)CC2)ccc1O (stereo not drawn)	3	-12	4	-2	i	0
c1ccc(N2CCN(Cc3ccsc3)CC2)nc1	36	-9	7	-3	i	-2
Cc1ccnc(SCC(=O)Nc2sc3c(c2C#N)CCCC3)n1	10	100*	12	-6	i	-2
O=C(CSc1nnc(Cc2csc(Nc3cccc(Cl)c3)n2)o1)N1CCc2ccccc21	0	78*	8	-3	i	-1
CCOC(=O)c1c(Nc2nc(C)c(C(=O)NC)s2)sc(C)c1C	33	-2	16	-5	+	0
CC1Cc2cc(-c3csc(NC(=O)Cc4cccs4)n3)ccc2N1S(C)(=O)=O (stereo not drawn)	5	57*	15	-5	i	-1
O=C(Nc1ccc(OC(F)F)c(Cl)c1)Nc1ccc2c(c1)OCO2	1	59*	1	-4	i	-1
O=C(Nc1ncc(Br)s1)C(Cc1ccccc1)n1cccc1 (stereo not drawn)	9	99*	0	-6	i	-1
COc1ccc(Cn2nnnc2C(c2ccccn2)N2CCN(c3cc(Cl)ccc3C)CC2)cc1 (stereo not drawn)	4	3	28*	-3	i	-1
CC(=O)c1ccc(NC2c3ncccc3C(=O)N2Cc2ccc(F)cc2)cc1 (stereo not drawn)	7	-2	12	2	i	0
O=C(O)CCC(=O)N1CCc2cc(S(=O)(=O)N3CC=C(c4ccccc4)CC3)ccc21	4	-15	0	-3	i	-1
CC12C=CC3(CN(Cc4ccccc4)C(=O)C3C1C(=O)NC1CC1)O2 (stereo not drawn)	5	nt	28*	2	i	nt
Cn1nc(C(C)(C)C)cc1C(=O)NCc1ccc(N2CCCC2=O)cc1	0	56*	20	-1	i	-1
Cc1cccc(Nc2n[nH]c(=S)s2)c1C	54*	nt	0	nt	+	nt
C=CCOC(=O)Nc1c(C(=O)OC)[nH]c2ccc(Cl)cc12	6	-13	4	-9	i	-1
SMILES	Spn MK inh	S1P1 ag pot	PMK inhibit	Hsp90 inh	DPM-DC inhibit	S1P3 ag
COC(=O)CSc1ncc(C#N)c(N)n1	6	-14	0	-8	i	0
CCOc1ccc(C(=O)Nc2c(C(N)=O)oc3ccccc23)cc1	9	54*	15	5	i	0
Cn1nc(CC(=O)Nc2ccc(N3CCN(C(=O)OC(C)(C)C)CC3)cc2)c2ccccc2c1=O	0	84*	13	-2	i	-2
CNCc1cc2ccc(C)cc2[nH]c1=O	12	-5	15	-7	i	0
C/C(Cl)=C/Cn1c(N2CCCC2)nc2c1c(=O)n(C)c(=O)n2C	0	-12	21	-4	i	8.7*
COc1ccccc1N1CCN(Cc2ccc(OC)c(OC)c2OC)CC1	47*	-23	0	2	i	-2
CCOC(=O)c1cc2c(=O)n3cccc(C)c3nc2n(CCc2ccc(OC)c(OC)c2)c1=N	10	9	12	-9	i	-2
CCCCC(=O)Nc1ccc(N2CCN(C(=O)CC)CC2)cc1	9	3	0	-8	i	-1
COc1ccccc1NC(=O)CSc1nc(O)cc(=O)[nH]1	11	0	16	0	i	0
CC(C)n1nnnc1SCC(=O)Nc1ccccc1N1CCOCC1	2	5	+	2	i	0
CC(C)(C)c1ccc(S(=O)(=O)/C=C/C#N)cc1	nt	nt	nt	-1	nt	nt
CC1(C)CC(=O)C(C=NCC2CCN(C(=O)Nc3ccccc3)CC2)=C(O)C1	2	-7	0	2	i	-2
CC(Sc1ncc(C#N)c(N)n1)C(=O)Nc1ccccc1 (stereo not drawn)	0	-14	26*	-3	i	1
CCCN1CCC(N2CCN(c3cccc(C(F)(F)F)c3)CC2)CC1	6	-28	0	-3	i	1
CN1CCN(CC(=O)Nc2nc(-c3ccccc3)cs2)CC1	2	-8	6	-1	i	-1
c1ccn2c(SCc3ccc4c(c3)OCO4)nnc2c1	48*	10	12	-3	i	1
c1ccn2c(SCc3cn4ccsc4n3)nnc2c1	8	15	11	0	i	0
COc1cc(NC(C)=O)c2ncccc2c1	nt	nt	nt	2	nt	nt
CCOCCCNC(=O)C1CCN(S(=O)(=O)N2CC(C)CC(C)C2)CC1 (stereo not drawn)	0	7	28*	-2	i	0
CC(C)c1nc(=S)n(-c2ccccc2)[nH]1	44*	-6	14	0	i	-1
C=CCNc1nc(N2CCCC2)nc2ccccc12	14	-15	6	0	+	-1
CCOC(=O)C(CCc1nnc(N)s1)C(=O)OCC	3	2	30*	-2	i	-1
Cc1ccc(-n2c(C)cc(C(=O)COC(=O)c3c(C)noc3C)c2C)cc1	2	62*	8	-3	i	0
